Source: PubChem BioAssay
This is a sample that favours compounds with a hit; in the whole collection about 1.9% have one here.
CHRM5 agonist = agonists of human muscarinic M5 receptor (CHRM5); P08912; CHO-K1 hM5 cells, Fluo-8 calcium fluorescence; 0% DMSO wells, 100% maximal acetylcholine response; activation, % at 3 µM; actives 0.19% (n = 360,000);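 active means activation above the run's mean over test compounds plus 3 SD, cut at about 23% in these data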;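 further: signal is peak over basal fluorescence ratio across the kinetic read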
CHRM4 antagonist = CHRM4 antagonism in calcium assay | CHO-hM4 cells, ACh EC80, Fluo-8 calcium fluorescence | inhibition, % at 3 µM | actives 0.73% (n = 360,000) | P08173;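 active means inhibition above its plate's cutoff, the mean inhibition of sample wells plus 3 SD, cut at about 27% in these data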
Target sequence (P08173 whole entry, looked up): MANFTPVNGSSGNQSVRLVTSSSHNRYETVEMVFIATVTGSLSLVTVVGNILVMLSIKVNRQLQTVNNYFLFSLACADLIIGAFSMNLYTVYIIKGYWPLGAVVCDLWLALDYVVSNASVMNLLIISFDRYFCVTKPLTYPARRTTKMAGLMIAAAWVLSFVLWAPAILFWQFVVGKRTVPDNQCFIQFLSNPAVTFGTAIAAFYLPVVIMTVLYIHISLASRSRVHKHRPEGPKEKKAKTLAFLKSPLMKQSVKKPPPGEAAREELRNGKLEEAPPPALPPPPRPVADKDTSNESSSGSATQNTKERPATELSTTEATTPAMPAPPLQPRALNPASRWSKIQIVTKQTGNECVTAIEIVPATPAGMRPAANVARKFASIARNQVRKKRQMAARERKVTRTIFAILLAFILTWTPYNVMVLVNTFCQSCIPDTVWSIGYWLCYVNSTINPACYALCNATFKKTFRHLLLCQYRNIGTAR
CHRM5 antagonist = antagonists of human muscarinic M5 receptor (CHRM5) | P08912 | CHO-hM5 cells, Fluo-8 calcium fluorescence, ACh EC80 | inhibition, % at 3 µM | actives 0.59% (n = 360,000);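 active means inhibition above a per-plate cutoff, the mean of that plate's test compounds plus 3 SD, cut at about 27% in these data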
M4 ag = agonists of human muscarinic M4 receptor (CHRM4) | P08173 | CHO-K1 hM4/Gqi5, Fluo-8 calcium fluorescence; vehicle 0%, full acetylcholine response 100% | activation, % at 3 µM | actives 0.14% (n = 360,000) | AID 624127;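 active means activation above the run mean over all test wells plus 3 SD, cut at about 32% in these data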;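 further: peak over basal fluorescence ratio per well then scaled between controls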
CHRM5 PAM = positive allosteric modulators of human muscarinic M5 receptor; activation, % at 3 µM; CHO-K1 hM5, Fluo-8 calcium, ACh EC20 PAM; 0% = ACh EC20, 100% = ACh EC100; actives 0.3% (n = 360,000); P08912; AID 624038;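 active means activation above the run cutoff, the mean activation of all test compounds plus 3 SD, cut at about 18% in these data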
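Probe or stimulus: acetylcholine, EC20 level; Assay system: human M5 receptor in CHO-K1 cells; Schedule: compound preincubation 140 s before EC20 acetylcholine addition; Technique: intracellular calcium via Fluo-8 fluorescence; Dosing: single-point, 3 µM nominal; Read-out basis: percent activation from peak-over-basal fluorescence ratio, scaled EC20-to-EC100 acetylcholine; Repeats: one well per compound, no replicates.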
CHRM4 PAM = potentiates acetylcholine response at human M4 receptor. P08173. activation, % at 3 µM. CHO-K1 hM4/Gqi5, Fluo-8 calcium fluorescence, ACh EC20; 0% = ACh EC20, 100% = maximal ACh. AID 624126. actives 0.4% (n = 360,000);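 active means activation above its plate's cutoff, the mean activation of sample wells plus 3 SD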
Of the large screens only hits and unclear results are named; the others gave an inactive call.

Cc1cccc(C)c1NC(=O)C(=O)NCC1CCCN1S(=O)(=O)c1ccccc1 (centres undefined)	none
CCc1cc2c3c(c1)C(C)CC(C)(C)N3C(=O)C2=O (centres undefined)	CHRM5 agonist 26
C[C@H]1CN(c2ccccc2)C(=O)[C@@H]1CC(=O)Nc1ccc(Br)cc1	CHRM5 antagonist 27
COc1ccc(NC(=O)COc2ccc(/C=N/O)cc2OC)cc1	none
COc1cc(C(=O)Nc2cccc(NC(=O)c3ccccc3)c2)cc(OC)c1OC	CHRM5 antagonist 30
Cc1c(C(=O)NCc2ccc3c(c2)OCO3)oc2ccc(S(=O)(=O)N3CCCCC3)cc12	CHRM4 antagonist 27
N#CCCN(Cc1ccccc1)C(=S)Nc1ccccc1	CHRM4 PAM 21.0
COC(=O)CCCN1C(=O)NC(c2ccc(-c3ccccc3)cc2)C(C(=O)OCc2ccccc2)=C1C (centres undefined)	none
O=C1c2ccccc2NC(c2ccccc2)N1Cc1ccccc1 (centres undefined)	none
COc1ccc(C(=O)OC2CCN(C)CC2)cc1	CHRM4 PAM 30.8
Cc1nn(CC(=O)NCc2ccccc2)c(C)c1[N+](=O)[O-]	none
CC(=O)Nc1ccc(C=NNc2ccc(S(=O)(=O)Nc3ccccc3C(=O)O)cc2[N+](=O)[O-])cc1	none
COC(=O)c1cccc(NC(=O)/C=C/c2ccc3c(c2)OCO3)c1	none
C[C@]12CC[C@H]3[C@@H](CCC4=CC(=O)CC[C@@]43C)[C@@H]1CC[C@@H]2C(=O)CO	none
CCCCN1C(=O)C(=O)N(CC(=O)Nc2ccccc2C(C)=O)C1=O	none
CCN1CCN(CCn2c(=S)[nH]c3ccccc3c2=O)CC1	CHRM5 antagonist 73
O=C(NCCNC(=O)c1ccc(Cl)cc1Cl)c1ccco1	CHRM4 PAM 16
CC(C)c1ccc(CN(C)C(=O)c2ccc(S(=O)(=O)NCc3ccco3)cc2)cc1	none
CC(=O)Nc1ccc(S(=O)(=O)CCC#N)cc1	CHRM5 PAM 40
COc1ccc(/C=C/C(=O)NC(=S)N2CCN(c3ccccn3)CC2)cc1OC	none
COc1ccc2[nH]cc(/C=N/NS(=O)(=O)c3ccc(C)cc3)c2c1	CHRM4 antagonist 28.3
CCOc1cc2c3c(c1)C1(OCCO1)C(=O)N3C(C)(C)CC2C (centres undefined)	none
Cc1ccc2nc(SCC(=O)O)nc(C)c2c1	CHRM4 PAM 19
COC(=O)C[C@@H]1CC[C@H](NC(=O)CC2CC2)[C@@H](CO)O1	none
CC(=O)Oc1c(Br)cc(N(C(C)=O)S(=O)(=O)c2ccccc2)c2ccccc12	none
CCOC(=O)C1=C(COC(=O)c2ccc(Cl)cc2[N+](=O)[O-])NC(=O)NC1C (centres undefined)	none
Cc1cccc(C(=O)OCC(=O)Nc2ccc3c(c2)OCCO3)c1O	none
COCCN1C(=O)c2ccccc2C(C(=O)Nc2ccc3c(c2)OCCO3)C1c1ccc(F)cc1 (centres undefined)	none
Cc1ccc(C(=O)NCCNc2ncc(C(F)(F)F)cc2Cl)cc1[N+](=O)[O-]	CHRM5 antagonist 27.2
Cn1cnc([N+](=O)[O-])c1S(=O)(=O)Oc1cccc2ccccc12	none
O=C(NCC1CCCN1S(=O)(=O)c1cccs1)c1ccc(F)cc1 (centres undefined)	none
CCCN1CCC(=O)N(CCO)CC1	none
COc1cccc(CN(C)C(=O)c2cc(-c3ccc(OC)c(OC)c3)nc3ccccc23)c1	CHRM4 antagonist 30, CHRM5 antagonist 28
CC(C(=O)NCCCn1ccnc1)(c1ccccc1)c1ccccc1	none
Cc1ccc(NC(=O)CSCc2nc3c(nnn3Cc3ccc(F)cc3)c(=O)[nH]2)c(C)c1	CHRM5 PAM 21
Cn1c(=O)oc2cc(S(=O)(=O)N3CCN(c4ccccc4F)CC3)ccc21	none
CC(C)(C)NC(=O)CN(Cc1cccs1)C(=O)CNS(=O)(=O)c1ccc(F)cc1	none
COc1cc(CN2CCN(C(c3ccccc3)c3ccccc3)CC2)cc(OC)c1OC	CHRM4 antagonist 45
CCS(=O)(=O)N1CCN(C(=O)c2ccco2)CC1	none
O=C(CN1CCc2ccccc2C1)Nc1ccc(F)cc1	none
Cc1ccc(C2=NNC(c3ccc(Cl)cc3)=Nc3ccccc32)o1	CHRM4 PAM 25.3
Nc1c(-c2ccc(F)cc2)nc2ncccn12	none
CCC12CC3CC(C1)CC(C(=O)NNC(N)=O)(C3)C2	none
COc1ccc(-c2nc3ccccn3c2NC2CCCCC2)cc1SC1CCCCC1	CHRM4 antagonist 28
CCOc1cc(-c2nc3ccccn3c2NCC2CCCO2)ccc1O (centres undefined)	CHRM4 antagonist 30
CCN(Cc1ccccc1)C(=O)C1CCN(C(=O)Nc2ccccc2)CC1	none
O=[N+]([O-])c1c(Nc2ccc(O)cc2)cc(Cl)c2nonc12	CHRM4 antagonist 78.2, CHRM5 antagonist 43.2
O=C(CN1CCN(c2ccccc2)CC1)Nc1ccc(-n2cnnn2)cc1	CHRM4 antagonist 30
CC(=O)OCC(=O)[C@H]1CC[C@H]2[C@@H]3CCC4=CC(=O)CC[C@]4(C)[C@H]3CC[C@]12C	CHRM4 antagonist 57.3
COC(=O)C1C2C=CC3(CN(Cc4cccs4)C(=O)C13)O2 (centres undefined)	CHRM5 PAM 20.8
Cc1c(C(=O)NCc2ccc3c(c2)OCO3)oc2ccc(S(=O)(=O)N3CCCC3)cc12	none
CC(=O)c1cccc(NC(=O)NCCc2ccc(Cl)cc2)c1	CHRM4 PAM 16
CCc1cccc(NC(=O)C2CCN(c3ncnc4sc(C)c(C)c34)CC2)c1	none
Cc1nn(CC(=O)NCc2cccc(F)c2)c(=O)c2cccn12	CHRM5 antagonist 29
COc1cccc(NC(=O)C2C3C=CC(O3)C2C(=O)NCc2cccnc2)c1 (centres undefined)	CHRM4 PAM 37
COc1cc(/C=C2\SC(=Nc3ccc(N4CCOCC4)cc3)N(C)C2=O)ccc1OC(C)C(=O)O (centres undefined)	none
O=C(c1ccc(Br)o1)N1CCN(C23CC4CC(CC(C4)C2)C3)CC1	CHRM4 antagonist 31
